The results in this text go back to ChEMBL document CHEMBL1137650, “An OXA-66/OXA-51-like carbapenemase and possibly an efflux pump are associated with resistance to imipenem in Acinetobacter baumannii” (2007).

For orientation: MIC means the lowest concentration found to suppress growth. Read a high MIC as a less susceptible organism.

≈ marks a conversion by molar mass, not a printed value. A value given as a limit tells only on which side of the number the result lay.

For one assay, the system named is Acinetobacter baumannii. The assay is described as follows: Antibacterial activity against imipenem-resistant Acinetobacter baumannii abh39 by broth dilution method. It counts as functional. The essentials: (§1)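 Clinical isolates were collected at three Taiwan hospitals (1993–2003) and grown in tryptic soy broth at 37°C for 18 h. MIC by broth dilution following CLSI recommendations.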
Turning to `CC(C)(O/N=C(\C(=O)N[C@@H]1C(=O)N2C(C(=O)[O-])=C(C[n+]3ccccc3)CS[C@H]12)c1csc(N)n1)C(=O)O` [CEFTAZIDIME], the MIC was > 256 mg/L.

In a further assay the test system is Acinetobacter baumannii. The assay is described as follows: Antibacterial activity against imipenem-resistant Acinetobacter baumannii abh14 by broth dilution method. It counts as functional. The essentials:
as §1
For orientation: Dilution methods test growth across graded concentrations, often in twofold steps.
With `CC(C)(O/N=C(\C(=O)N[C@@H]1C(=O)N2C(C(=O)[O-])=C(C[n+]3ccccc3)CS[C@H]12)c1csc(N)n1)C(=O)O` [CEFTAZIDIME], the MIC is > 256 mg/L.

Another assay has as its system Acinetobacter baumannii. The experiment in a line: Antibacterial activity against imipenem-susceptible Acinetobacter baumannii ab1254 by broth dilution method. It counts as functional. The essentials:
as §1
For the compound `CC(C)(O/N=C(\C(=O)N[C@@H]1C(=O)N2C(C(=O)[O-])=C(C[n+]3ccccc3)CS[C@H]12)c1csc(N)n1)C(=O)O` [CEFTAZIDIME], the MIC was > 256 mg/L.

A further assay concerns Acinetobacter baumannii. The assay is described as follows: Antibacterial activity against imipenem-resistant Acinetobacter baumannii ab1265 by broth dilution method. The assay is classed as functional. The gist of the method: as §1
`CC(C)(O/N=C(\C(=O)N[C@@H]1C(=O)N2C(C(=O)[O-])=C(C[n+]3ccccc3)CS[C@H]12)c1csc(N)n1)C(=O)O` [CEFTAZIDIME]: the MIC was > 256 mg/L.

The test system of a further assay is Acinetobacter baumannii. The assay is described as follows: Antibacterial activity against imipenem-susceptible Acinetobacter baumannii ab4 by broth dilution method. It counts as functional. The gist of the method: as §1
Turning to `CC(C)(O/N=C(\C(=O)N[C@@H]1C(=O)N2C(C(=O)[O-])=C(C[n+]3ccccc3)CS[C@H]12)c1csc(N)n1)C(=O)O` [CEFTAZIDIME], 32 mg/L (≈ 58.5 µM) was the least that counted as inhibitory (MIC).

Another assay concerns Acinetobacter baumannii. The assay is described as follows: Antibacterial activity against imipenem-intermediate Acinetobacter baumannii ab1297 by broth dilution method. It counts as functional. The gist of the method:
(§2)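 Clinical A. baumannii isolates collected at three Taiwanese hospitals, routinely grown in tryptic soy broth at 37°C for 18 h. MICs (μg ml⁻¹) were determined by broth dilution following CLSI recommendations, or by Etest strips following the manufacturer's instructions.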
On to `CC(C)(O/N=C(\C(=O)N[C@@H]1C(=O)N2C(C(=O)[O-])=C(C[n+]3ccccc3)CS[C@H]12)c1csc(N)n1)C(=O)O` [CEFTAZIDIME], for which the MIC is > 256 mg/L.

The subject of the next assay is Acinetobacter baumannii. The experiment in a line: Antibacterial activity against imipenem-resistant Acinetobacter baumannii abh37 by broth dilution method. It counts as functional. The gist of the method:
as §1
On to `CC(C)(O/N=C(\C(=O)N[C@@H]1C(=O)N2C(C(=O)[O-])=C(C[n+]3ccccc3)CS[C@H]12)c1csc(N)n1)C(=O)O` [CEFTAZIDIME], for which the MIC is > 256 mg/L.

In a further assay the test system is Acinetobacter baumannii. The experiment in a line: Antibacterial activity against imipenem-resistant Acinetobacter baumannii abh9 by broth dilution method. The assay is classed as functional. The essentials: as §1
Turning to `CC(C)(O/N=C(\C(=O)N[C@@H]1C(=O)N2C(C(=O)[O-])=C(C[n+]3ccccc3)CS[C@H]12)c1csc(N)n1)C(=O)O` [CEFTAZIDIME], the minimal inhibitory concentration (MIC) is > 256 mg/L.

In the next assay the test system is Acinetobacter baumannii. The experiment in a line: Antibacterial activity against imipenem-susceptible Acinetobacter baumannii ab20 by broth dilution method. The assay is classed as functional. The essentials:
as §1
The compound `CC(C)(O/N=C(\C(=O)N[C@@H]1C(=O)N2C(C(=O)[O-])=C(C[n+]3ccccc3)CS[C@H]12)c1csc(N)n1)C(=O)O` [CEFTAZIDIME] came in with an MIC of 24 mg/L (≈ 43.9 µM).

The subject of another assay is Acinetobacter baumannii. The experiment in a line: Antibacterial activity against imipenem-resistant Acinetobacter baumannii abh18 by broth dilution method. It counts as functional. The gist of the method:
as §1
For `CC(C)(O/N=C(\C(=O)N[C@@H]1C(=O)N2C(C(=O)[O-])=C(C[n+]3ccccc3)CS[C@H]12)c1csc(N)n1)C(=O)O` [CEFTAZIDIME], the MIC is > 256 mg/L.

The test system of another assay is Acinetobacter baumannii. The assay is described as follows: Antibacterial activity against imipenem-resistant Acinetobacter baumannii abh20 by broth dilution method. The assay is classed as functional. The gist of the method: as §1
In the case of `CC(C)(O/N=C(\C(=O)N[C@@H]1C(=O)N2C(C(=O)[O-])=C(C[n+]3ccccc3)CS[C@H]12)c1csc(N)n1)C(=O)O` [CEFTAZIDIME], the MIC is > 256 mg/L.

Another assay has as its system Acinetobacter baumannii. The assay is described as follows: Antibacterial activity against imipenem-resistant Acinetobacter baumannii ab1266 by broth dilution method. The assay is classed as functional. The gist of the method:
as §1
As to `CC(C)(O/N=C(\C(=O)N[C@@H]1C(=O)N2C(C(=O)[O-])=C(C[n+]3ccccc3)CS[C@H]12)c1csc(N)n1)C(=O)O` [CEFTAZIDIME], the MIC is > 256 mg/L.

Another assay relates to Acinetobacter baumannii. The assay is described as follows: Antibacterial activity against imipenem-resistant Acinetobacter baumannii abh26 by broth dilution method. It counts as functional. The gist of the method: as §1
For the compound `CC(C)(O/N=C(\C(=O)N[C@@H]1C(=O)N2C(C(=O)[O-])=C(C[n+]3ccccc3)CS[C@H]12)c1csc(N)n1)C(=O)O` [CEFTAZIDIME], the MIC is > 256 mg/L.

The subject of the next assay is Acinetobacter baumannii. The experiment in a line: Antibacterial activity against imipenem-resistant Acinetobacter baumannii abh11 by broth dilution method. The assay is classed as functional. The gist of the method:
as §1
`CC(C)(O/N=C(\C(=O)N[C@@H]1C(=O)N2C(C(=O)[O-])=C(C[n+]3ccccc3)CS[C@H]12)c1csc(N)n1)C(=O)O` [CEFTAZIDIME]: the MIC was > 256 mg/L.

Another assay deals with Acinetobacter baumannii. The assay is described as follows: Antibacterial activity against imipenem-susceptible Acinetobacter baumannii ab1308 by broth dilution method. The assay is classed as functional. The gist of the method: as §2
`CC(C)(O/N=C(\C(=O)N[C@@H]1C(=O)N2C(C(=O)[O-])=C(C[n+]3ccccc3)CS[C@H]12)c1csc(N)n1)C(=O)O` [CEFTAZIDIME]: the MIC was > 256 mg/L.

The subject of a further assay is Acinetobacter baumannii. The assay is described as follows: Antibacterial activity against imipenem-susceptible Acinetobacter baumannii ab3 by broth dilution method. The assay is classed as functional. The essentials:
as §1
`CC(C)(O/N=C(\C(=O)N[C@@H]1C(=O)N2C(C(=O)[O-])=C(C[n+]3ccccc3)CS[C@H]12)c1csc(N)n1)C(=O)O` [CEFTAZIDIME] yielded an MIC of 48 mg/L (≈ 87.8 µM).

The next assay deals with Acinetobacter baumannii. The experiment in a line: Antibacterial activity against imipenem-susceptible Acinetobacter baumannii ab1316 by broth dilution method. It counts as functional. The essentials: as §2
Regarding `CC(C)(O/N=C(\C(=O)N[C@@H]1C(=O)N2C(C(=O)[O-])=C(C[n+]3ccccc3)CS[C@H]12)c1csc(N)n1)C(=O)O` [CEFTAZIDIME], the MIC was > 256 mg/L.

Another assay relates to Acinetobacter baumannii. The experiment in a line: Antibacterial activity against imipenem-resistant Acinetobacter baumannii abh29 by broth dilution method. It counts as functional. The essentials: as §1
With `CC(C)(O/N=C(\C(=O)N[C@@H]1C(=O)N2C(C(=O)[O-])=C(C[n+]3ccccc3)CS[C@H]12)c1csc(N)n1)C(=O)O` [CEFTAZIDIME], the MIC is > 256 mg/L.

Another assay relates to Acinetobacter baumannii. The experiment in a line: Antibacterial activity against imipenem-resistant Acinetobacter baumannii abh13 by broth dilution method. The assay is classed as functional. The gist of the method: as §1
For `CC(C)(O/N=C(\C(=O)N[C@@H]1C(=O)N2C(C(=O)[O-])=C(C[n+]3ccccc3)CS[C@H]12)c1csc(N)n1)C(=O)O` [CEFTAZIDIME], the MIC was > 256 mg/L.

Another assay concerns Acinetobacter baumannii. The assay is described as follows: Antibacterial activity against imipenem-resistant Acinetobacter baumannii abh17 by broth dilution method. It counts as functional. The gist of the method:
as §1
For the compound `CC(C)(O/N=C(\C(=O)N[C@@H]1C(=O)N2C(C(=O)[O-])=C(C[n+]3ccccc3)CS[C@H]12)c1csc(N)n1)C(=O)O` [CEFTAZIDIME], the MIC is > 256 mg/L.

Another assay relates to Acinetobacter baumannii. The assay is described as follows: Antibacterial activity against imipenem-susceptible Acinetobacter baumannii ab12 by broth dilution method. It counts as functional. The essentials: as §1
With `CC(C)(O/N=C(\C(=O)N[C@@H]1C(=O)N2C(C(=O)[O-])=C(C[n+]3ccccc3)CS[C@H]12)c1csc(N)n1)C(=O)O` [CEFTAZIDIME], inhibition of growth (MIC) required 48 mg/L (≈ 87.8 µM).

The test system of a further assay is Acinetobacter baumannii. The assay is described as follows: Antibacterial activity against imipenem-resistant Acinetobacter baumannii abh36 by broth dilution method. It counts as functional. The gist of the method:
as §1
As to `CC(C)(O/N=C(\C(=O)N[C@@H]1C(=O)N2C(C(=O)[O-])=C(C[n+]3ccccc3)CS[C@H]12)c1csc(N)n1)C(=O)O` [CEFTAZIDIME], the MIC was > 256 mg/L.

For the next assay, the system named is Acinetobacter baumannii. The assay is described as follows: Antibacterial activity against imipenem-susceptible Acinetobacter baumannii ab8 by broth dilution method. The assay is classed as functional. The essentials: as §1
In turn, `CC(C)(O/N=C(\C(=O)N[C@@H]1C(=O)N2C(C(=O)[O-])=C(C[n+]3ccccc3)CS[C@H]12)c1csc(N)n1)C(=O)O` [CEFTAZIDIME] showed an MIC of 48 mg/L (≈ 87.8 µM).
